# Laboratory results reported in ChEMBL document CHEMBL5724801, “EUbOPEN Chemogenomics Library - Multiplex” (2024).
# “And” between values parts separate entries of the source, which are not always exact repeats. Identical values can stand only once.
# Tested on: U2OS
# Experiment: Multiplex assay against U2OS
# Assay type: toxicity, cell-based
# Conditions: human
# How it was run: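 Hoechst33342, BioTracker Green Microtubule Cytoskeleton Dye, MitoTracker Red and Annexin V Alexa Fluor 680 were added to live cells at seeding, and imaging on a CQ1 microscope at 37°C and 5% CO2 followed compound addition. Gating by CellPathfinder machine learning separated cells into Hoechst high-intensity objects or normal cells, then normal cells into healthy, pyknosed or fragmented nuclei, then pyknosed cells into mitotic or apoptotic. Per cents of healthy-nucleus cells are reported for the tubulin, mitochondrial-mass and membrane-permeability phenotypes.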
# [1] = 12 h, 1 µM, compound concentration 1 uM
# [2] = 12 h, 10 µM, compound concentration 10 uM
# [3] = 24 h, 1 µM, compound concentration 1 uM
# [4] = 24 h, 10 µM, compound concentration 10 uM
# [5] = 48 h, 1 µM, compound concentration 1 uM
# [6] = 48 h, 10 µM, compound concentration 10 uM
smiles,measurement,setting,value
O=c1cccc2n1C[C@@H]1CNC[C@H]2C1 [CYTISINICLINE],Population Apoptotic (%),[1],31.43% and 36.84%
same,Population Fragmented Nuclei (%),[1],0.94% and 1.67%
same,Population Healthy Nuclei (%),[1],90.87% and 87.78%
same,Population Hoechst High Intensity Objects (%),[1],0%
same,Population Membrane Permeable-Phenotype (%),[1],1.29% and 1.9%
same,Population Mitochondria Different-Phenotype (%),[1],0% and 5.06%
same,Population Mitotic Cells (%),[1],68.57% and 63.16%
same,Population Normal (%),[1],100%
same,Population Pyknosed Nuclei (%),[1],8.2% and 10.56%
same,Population Tubulin-Different-Phenotype (%),[1],1.29% and 0%
same,Total Cell Count,[1],427 and 180
same,Population Apoptotic (%),[2],50%
same,Population Fragmented Nuclei (%),[2],0.98% and 7.59%
same,Population Healthy Nuclei (%),[2],90.71% and 82.28%
same,Population Hoechst High Intensity Objects (%),[2],0%
same,Population Membrane Permeable-Phenotype (%),[2],1.35% and 0.77%
same,Population Mitochondria Different-Phenotype (%),[2],0% and 6.92%
same,Population Mitotic Cells (%),[2],50%
same,Population Normal (%),[2],100%
same,Population Pyknosed Nuclei (%),[2],8.31% and 10.13%
same,Population Tubulin-Different-Phenotype (%),[2],1.62% and 1.54%
same,Total Cell Count,[2],409 and 158
same,Population Apoptotic (%),[3],30.23% and 40%
same,Population Fragmented Nuclei (%),[3],2.82% and 2.92%
same,Population Healthy Nuclei (%),[3],89.59% and 86.67%
same,Population Hoechst High Intensity Objects (%),[3],0%
same,Population Membrane Permeable-Phenotype (%),[3],1.18% and 2.4%
same,Population Mitochondria Different-Phenotype (%),[3],0% and 2.4%
same,Population Mitotic Cells (%),[3],69.77% and 60%
same,Population Normal (%),[3],100%
same,Population Pyknosed Nuclei (%),[3],7.58% and 10.42%
same,Population Tubulin-Different-Phenotype (%),[3],0.59% and 0.96%
same,Total Cell Count,[3],567 and 240
same,Population Apoptotic (%),[4],32.61% and 45%
same,Population Fragmented Nuclei (%),[4],0.88% and 4.81%
same,Population Healthy Nuclei (%),[4],91.01% and 85.58%
same,Population Hoechst High Intensity Objects (%),[4],0.18% and 0%
same,Population Membrane Permeable-Phenotype (%),[4],0.97% and 1.69%
same,Population Mitochondria Different-Phenotype (%),[4],0% and 3.37%
same,Population Mitotic Cells (%),[4],67.39% and 55%
same,Population Normal (%),[4],99.82% and 100%
same,Population Pyknosed Nuclei (%),[4],8.11% and 9.62%
same,Population Tubulin-Different-Phenotype (%),[4],2.13% and 1.69%
same,Total Cell Count,[4],568 and 208
same,Population Apoptotic (%),[5],42.86% and 41.18%
same,Population Fragmented Nuclei (%),[5],3.85% and 0.73%
same,Population Healthy Nuclei (%),[5],89.27% and 86.8%
same,Population Hoechst High Intensity Objects (%),[5],0% and 0.49%
same,Population Membrane Permeable-Phenotype (%),[5],0.8% and 1.41%
same,Population Mitochondria Different-Phenotype (%),[5],0.1% and 3.1%
same,Population Mitotic Cells (%),[5],57.14% and 58.82%
same,Population Normal (%),[5],100% and 99.51%
same,Population Pyknosed Nuclei (%),[5],6.89% and 12.47%
same,Population Tubulin-Different-Phenotype (%),[5],0.6% and 0.56%
same,Total Cell Count,[5],1118 and 411
same,Population Apoptotic (%),[6],42.39% and 63.89%
same,Population Fragmented Nuclei (%),[6],3.71% and 1.13%
same,Population Healthy Nuclei (%),[6],87.55% and 88.7%
same,Population Hoechst High Intensity Objects (%),[6],0%
same,Population Membrane Permeable-Phenotype (%),[6],0.65% and 2.23%
same,Population Mitochondria Different-Phenotype (%),[6],0.11% and 0.96%
same,Population Mitotic Cells (%),[6],57.61% and 36.11%
same,Population Normal (%),[6],100%
same,Population Pyknosed Nuclei (%),[6],8.75% and 10.17%
same,Population Tubulin-Different-Phenotype (%),[6],1.19% and 0.64%
same,Total Cell Count,[6],1052 and 354
C[C@@H]1C[C@H]2[C@@H]3CCC4=CC(=O)C=C[C@]4(C)[C@@]3(F)[C@@H](O)C[C@]2(C)[C@@]1(O)C(=O)CO [DEXAMETHASONE],Population Apoptotic (%),[1],77% and 80%
same,Population Fragmented Nuclei (%),[1],21% and 20%
same,Population Healthy Nuclei (%),[1],70% and 75%
same,Population Hoechst High Intensity Objects (%),[1],2% and 0%
same,Population Membrane Permeable-Phenotype (%),[1],2% and 4%
same,Population Mitochondria Different-Phenotype (%),[1],0% and 1%
same,Population Mitotic Cells (%),[1],22% and 20%
same,Population Normal (%),[1],97% and 99%
same,Population Pyknosed Nuclei (%),[1],7% and 4%
same,Population Tubulin-Different-Phenotype (%),[1],1% and 3%
same,Total Cell Count,[1],238 and 124
same,Population Apoptotic (%),[2],80% and 84%
same,Population Fragmented Nuclei (%),[2],20% and 16%
same,Population Healthy Nuclei (%),[2],69% and 76%
same,Population Hoechst High Intensity Objects (%),[2],2% and 0%
same,Population Membrane Permeable-Phenotype (%),[2],6% and 7%
same,Population Mitochondria Different-Phenotype (%),[2],1% and 2%
same,Population Mitotic Cells (%),[2],19% and 15%
same,Population Normal (%),[2],97% and 100%
same,Population Pyknosed Nuclei (%),[2],9% and 7%
same,Population Tubulin-Different-Phenotype (%),[2],2% and 3%
same,Total Cell Count,[2],319
same,Population Apoptotic (%),[3],96% and 90%
same,Population Fragmented Nuclei (%),[3],19% and 18%
same,Population Healthy Nuclei (%),[3],71% and 73%
same,Population Hoechst High Intensity Objects (%),[3],2%
same,Population Membrane Permeable-Phenotype (%),[3],4% and 6%
same,Population Mitochondria Different-Phenotype (%),[3],2% and 0%
same,Population Mitotic Cells (%),[3],4% and 9%
same,Population Normal (%),[3],97%
same,Population Pyknosed Nuclei (%),[3],8% and 7%
same,Population Tubulin-Different-Phenotype (%),[3],2% and 4%
same,Total Cell Count,[3],288
same,Population Apoptotic (%),[4],82% and 75%
same,Population Fragmented Nuclei (%),[4],17% and 14%
same,Population Healthy Nuclei (%),[4],74% and 79%
same,Population Hoechst High Intensity Objects (%),[4],1% and 0%
same,Population Membrane Permeable-Phenotype (%),[4],6%
same,Population Mitochondria Different-Phenotype (%),[4],0% and 2%
same,Population Mitotic Cells (%),[4],17% and 25%
same,Population Normal (%),[4],98% and 99%
same,Population Pyknosed Nuclei (%),[4],7% and 5%
same,Population Tubulin-Different-Phenotype (%),[4],2%
same,Total Cell Count,[4],378 and 219
same,Population Apoptotic (%),[5],84% and 71%
same,Population Fragmented Nuclei (%),[5],20% and 17%
same,Population Healthy Nuclei (%),[5],72% and 74%
same,Population Hoechst High Intensity Objects (%),[5],1% and 2%
same,Population Membrane Permeable-Phenotype (%),[5],1% and 3%
same,Population Mitochondria Different-Phenotype (%),[5],1% and 3%
same,Population Mitotic Cells (%),[5],16% and 28%
same,Population Normal (%),[5],98% and 97%
same,Population Pyknosed Nuclei (%),[5],6% and 7%
same,Population Tubulin-Different-Phenotype (%),[5],0% and 4%
same,Total Cell Count,[5],391 and 186
same,Population Apoptotic (%),[6],92% and 86%
same,Population Fragmented Nuclei (%),[6],14% and 16%
same,Population Healthy Nuclei (%),[6],77% and 76%
same,Population Hoechst High Intensity Objects (%),[6],2%
same,Population Membrane Permeable-Phenotype (%),[6],4% and 5%
same,Population Mitochondria Different-Phenotype (%),[6],1% and 0%
same,Population Mitotic Cells (%),[6],7% and 13%
same,Population Normal (%),[6],97%
same,Population Pyknosed Nuclei (%),[6],8% and 7%
same,Population Tubulin-Different-Phenotype (%),[6],1%
same,Total Cell Count,[6],497 and 294
